PglD DTNB = blocks C. jejuni PglD acetyltransferase activity; purified PglD enzyme, DTNB colorimetric CoA detection; inhibition, % at 12.5 µM; hit rate 0.098% among 360,000; in the data active means inhibition above about 16%, passing the limit was not always enough
SR-BI DiI inh = mouse SR-BI HDL lipid transfer inhibition. ldlA[mSR-BI] CHO cells, DiI-HDL uptake fluorescence, 3 h. inhibition, % at 12.5 µM. hit rate 0.96% among 320,000;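 active means mean replicate inhibition of at least 70% and a set share of replicates each scoring 70 or more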
SR-BI DiI-HDL act = enhances SR-BI lipid uptake from DiI-HDL | CHO ldlA[mSR-BI] cells, DiI-HDL uptake fluorescence, 3 h; 100 = double the neutral-control signal | activation, % at 12.5 µM | hit rate 0.096% among 320,000;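 active means mean replicate activation of at least 60% and every replicate at or above 60%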
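system = CHO ldlA[mSR-BI] cells, LDL receptor-null, SR-BI overexpressing | medium = Ham's F12 with 0.5% BSA, HEPES 25 mM, pH 7.4 | probe or stimulus = DiI-HDL 10 µg/mL | compound dosing = single-point compound dose | incubation = compound exposure 3 h, 37 °C | technique = DiI fluorescence, bottom read | read-out = cell-associated DiI fluorescence as measure of HDL uptake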
Rtt109 Vps75 = blocks Candida albicans Rtt109/Vps75 acetyltransferase activity. inhibition, % at 34.9 µM. hit rate 0.16% among 330,000. purified Rtt109/Vps75, ThioGlo CoA-SH fluorescence, 4 h. Q5AAJ8;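 active means inhibition of at least 50% in every replicate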
Target sequence (Q5AAJ8 whole entry, looked up): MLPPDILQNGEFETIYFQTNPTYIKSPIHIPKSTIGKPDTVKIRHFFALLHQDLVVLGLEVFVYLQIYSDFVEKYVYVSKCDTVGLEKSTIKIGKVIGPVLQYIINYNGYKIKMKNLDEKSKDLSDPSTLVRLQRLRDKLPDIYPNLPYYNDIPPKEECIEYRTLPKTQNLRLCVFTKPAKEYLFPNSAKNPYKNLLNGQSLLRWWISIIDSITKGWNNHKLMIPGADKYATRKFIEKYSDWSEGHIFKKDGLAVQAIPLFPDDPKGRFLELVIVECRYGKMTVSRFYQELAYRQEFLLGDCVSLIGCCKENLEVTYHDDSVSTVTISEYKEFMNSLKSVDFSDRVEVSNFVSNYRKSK
N-glyco inh = blocks N-linked glycosylation in D54 reporter cells; AID 588692; hit rate 0.23% among 360,000; D54 ERlucT glycosylation luciferase reporter, 24 h; percent of 100 nM tunicamycin response; reporter increase, % at 12.5 µM;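 active means mean luciferase reporter signal, scaled so untreated is 0 and the glycosylation-blocking control 100, at or above a set limit in every replicate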;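 further: luciferase carries N-glycosylation sites so blocking glycosylation raises the light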
HIV Env fusion = inhibitors of HIV Env-mediated cell fusion; HeLa-JRFL Env/CEM21 cell fusion, luciferase; inhibition, % at 12.3 µM; hit rate 1.1% among 360,000;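 active means mean replicate inhibition score of at least 50 and every replicate individually at or above 50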
Numbers stand for hits; [ ] = dose if it differs, or a comment. An excerpt weighted towards active compounds, which were near 1.9% of everything screened.

How did COc1cc(CCC(=O)Nc2ccc(Br)c(C(F)(F)F)c2)cc(OC)c1OC do in these assays?
PglD DTNB: inactive; SR-BI DiI inh: inactive; SR-BI DiI-HDL act: inactive; Rtt109 Vps75: inactive; N-glyco inh: inactive; HIV Env fusion: inactive

Results for COCCOC(=O)c1c(C)n(C)c2ccc(OC(=O)N3CCOCC3)cc12 ?
PglD DTNB: inactive; SR-BI DiI inh: inactive; SR-BI DiI-HDL act: inactive; Rtt109 Vps75: inactive; N-glyco inh: inactive; HIV Env fusion: inactive

What do the screens show for `Cc1ccn2c(Nc3ccccc3C)c(-c3ccccn3)nc2c1`?
PglD DTNB: inactive; Rtt109 Vps75: inactive; N-glyco inh: inactive; HIV Env fusion: inactive

Results for Cc1cc(C(=O)N/N=C/c2cc([N+](=O)[O-])ccc2O)c2ccccc2n1 ?
SR-BI DiI inh: 118.1; SR-BI DiI-HDL act: inactive; Rtt109 Vps75: inactive; N-glyco inh: inactive

What do the screens show for `Cc1ccc(-c2noc(CCCC(=O)Nc3cccnc3)n2)cc1`?
SR-BI DiI inh: inactive; SR-BI DiI-HDL act: inactive; Rtt109 Vps75: inactive; N-glyco inh: inactive; HIV Env fusion: 64

How did C[C@@]12C(=O)Nc3cc(F)ccc3C(=O)N1[C@H]1c3cc(Br)ccc3OC[C@@H]1[C@@H]2c1ccccc1 do in these assays?
PglD DTNB: inactive; SR-BI DiI inh: inactive; SR-BI DiI-HDL act: inactive; Rtt109 Vps75: inactive; N-glyco inh: inactive; HIV Env fusion: inactive

How did CO[C@H]1CN(C)C(=O)c2ccc(NC(=O)c3nc4ccccc4s3)cc2OC[C@@H](C)NC[C@H]1C do in these assays?
PglD DTNB: inactive; HIV Env fusion: inactive

Results for COc1cccc(/C=N/NC(=O)CC2C(=O)NN=C2C)c1O (stereo not given) ?
PglD DTNB: inactive; SR-BI DiI inh: inactive; SR-BI DiI-HDL act: inactive; Rtt109 Vps75: inactive; N-glyco inh: inactive; HIV Env fusion: 69.8

Results for COc1ccc(S(=O)(=O)Nc2ccc3c(c2)CC(=O)N([C@@H](C)CO)C[C@@H](C)[C@@H](CN(C)Cc2ccc(C(F)(F)F)cc2)O3)cc1 ?
PglD DTNB: inactive; HIV Env fusion: inactive

How did COc1nc(=O)n(C2C=CC(=O)O2)cc1F (stereo not given) do in these assays?
PglD DTNB: inactive; N-glyco inh: 33; HIV Env fusion: inactive

What do the screens show for `O=c1[nH]c(=O)n([C@H]2C[C@H](O)[C@@H](CO)O2)cc1I`?
PglD DTNB: inactive; SR-BI DiI inh: inactive; SR-BI DiI-HDL act: inactive; Rtt109 Vps75: inactive; N-glyco inh: 55; HIV Env fusion: inactive

What do the screens show for `COc1cccc(CNC(=O)C[C@@H]2C=C[C@H](NS(=O)(=O)c3ccccc3OC)[C@H](CO)O2)c1`?
PglD DTNB: inactive; HIV Env fusion: inactive

Results for CN(C)c1ccc2c(c1)[C@H]1C[C@@H](CC(=O)NCC3CC3)O[C@@H](CO)[C@H]1O2 ?
PglD DTNB: inactive; HIV Env fusion: inactive

Results for CC1(C)CC(=O)c2c(O)cc(OCC(=O)N3CCN(c4ccc(F)cc4)CC3)cc2O1 ?
PglD DTNB: inactive; SR-BI DiI inh: 79.7; SR-BI DiI-HDL act: inactive; Rtt109 Vps75: inactive; N-glyco inh: inactive; HIV Env fusion: inactive

How did CC(C)(C)c1ccc(C(=O)Nc2sc3c(c2C(=O)O)CCC3)cc1 do in these assays?
SR-BI DiI inh: inactive; SR-BI DiI-HDL act: inactive; Rtt109 Vps75: inactive; N-glyco inh: inactive; HIV Env fusion: 81

How did CCN(CC)C(=O)c1cccc(NC(=O)c2cc(-c3ccccn3)nc3ccccc23)c1 do in these assays?
PglD DTNB: inactive; SR-BI DiI inh: 75; SR-BI DiI-HDL act: inactive; Rtt109 Vps75: inactive; N-glyco inh: inactive

Results for C[C@H]1CCCCO[C@@H](CN(C)S(=O)(=O)c2ccc(Cl)cc2)[C@@H](C)CN([C@@H](C)CO)C(=O)c2cc(NC(=O)CCC(F)(F)F)ccc2O1 ?
PglD DTNB: inactive; HIV Env fusion: inactive

What do the screens show for `CCOc1cc(/C=N/NC(=O)c2ccc(CN3CCOCC3)cc2)ccc1OCc1ccccc1`?
PglD DTNB: inactive; SR-BI DiI inh: inactive; SR-BI DiI-HDL act: inactive; Rtt109 Vps75: inactive; N-glyco inh: inactive; HIV Env fusion: 56

How did C[C@H](CO)N1C[C@H](C)[C@@H](CN(C)Cc2ccc(C(=O)O)cc2)OCCCC[C@H](C)Oc2ccc(NC(=O)Nc3ccc4c(c3)OCO4)cc2C1=O do in these assays?
PglD DTNB: inactive; HIV Env fusion: inactive

Results for COc1cc(CCC(=O)Nc2nnc(C)s2)cc(OC)c1OC ?
PglD DTNB: inactive; Rtt109 Vps75: inactive; N-glyco inh: 33; HIV Env fusion: inactive

What do the screens show for `CC(C)c1nc2oc3c(NCC4CCCO4)ncnc3c2c2c1COC(C)(C)C2` (stereo not given)?
PglD DTNB: inactive; SR-BI DiI inh: inactive; SR-BI DiI-HDL act: inactive; Rtt109 Vps75: inactive; N-glyco inh: inactive; HIV Env fusion: inactive

Results for CCN1/C(=C/C=C/c2sc3ccccc3[n+]2CC)Sc2ccccc21 ?
PglD DTNB: inactive; SR-BI DiI inh: inactive; SR-BI DiI-HDL act: 722.3; Rtt109 Vps75: 65.7; N-glyco inh: inactive

What do the screens show for `Cc1ccc(S(=O)(=O)N2C[C@H]3[C@H]4C(=O)N(C5CCCCC5)C(=O)[C@H]4CC(=O)[C@H]3[C@@H]2c2ccccc2Cl)cc1`?
PglD DTNB: inactive; N-glyco inh: inactive; HIV Env fusion: 59

What do the screens show for `COCCn1c(SCC(=O)Nc2ccccc2OC)nc2c([nH]c3ccccc32)c1=O`?
PglD DTNB: inactive; SR-BI DiI inh: inactive; SR-BI DiI-HDL act: inactive; Rtt109 Vps75: inactive; N-glyco inh: inactive; HIV Env fusion: 92

How did CC(C)(C)n1nnnc1C(c1ccccn1)N(Cc1ccccc1)Cc1ccc(Cl)cc1 (stereo not given) do in these assays?
PglD DTNB: inactive; SR-BI DiI inh: inactive; SR-BI DiI-HDL act: inactive; Rtt109 Vps75: inactive; N-glyco inh: inactive; HIV Env fusion: 127

How did C[C@@H]1CN([C@H](C)CO)S(=O)(=O)c2ccc(C3=CCCCC3)cc2O[C@H]1CN(C)C do in these assays?
HIV Env fusion: inactive

Results for Cc1ccccc1S(=O)(=O)NCC[C@@H]1CC[C@@H](NC(=O)Nc2cccc(Cl)c2)[C@H](CO)O1 ?
PglD DTNB: inactive; HIV Env fusion: inactive

How did C#CC1(O)CCC2C3CCC4=C(CCC(=O)C4)C3CCC21C (stereo not given) do in these assays?
PglD DTNB: inactive; SR-BI DiI inh: inactive; SR-BI DiI-HDL act: inactive; Rtt109 Vps75: inactive; N-glyco inh: inactive; HIV Env fusion: 62.2

Results for CNC[C@@H]1Oc2c(N)cccc2C(=O)N([C@@H](C)CO)C[C@@H]1C ?
HIV Env fusion: 62[16.7 µM]

How did COc1c(CC=C(C)C)cc(C2CC(=O)c3c(O)cc(O)cc3O2)cc1CC=C(C)C (stereo not given) do in these assays?
PglD DTNB: inactive; SR-BI DiI inh: inactive; SR-BI DiI-HDL act: inactive; Rtt109 Vps75: inactive; N-glyco inh: inactive

Assay outcomes deposited in PubChem by Broad Institute.
